Reference: article PMC7104417 (ACS chemical neuroscience, 2020)
Where “and” joins values, the source holds several entries; their conditions need not be identical. Identical values can stand only once. Like-named read-outs stand apart in the source and are kept apart here.

Legend:
human M1R [1] = target: T1, human M1R (Homo sapiens, UniProt P11229); format: binding; conditions: for Displacement of radioligand at M1Rs at highest concentration: 100 μM
T1 sequence (P11229 1-460): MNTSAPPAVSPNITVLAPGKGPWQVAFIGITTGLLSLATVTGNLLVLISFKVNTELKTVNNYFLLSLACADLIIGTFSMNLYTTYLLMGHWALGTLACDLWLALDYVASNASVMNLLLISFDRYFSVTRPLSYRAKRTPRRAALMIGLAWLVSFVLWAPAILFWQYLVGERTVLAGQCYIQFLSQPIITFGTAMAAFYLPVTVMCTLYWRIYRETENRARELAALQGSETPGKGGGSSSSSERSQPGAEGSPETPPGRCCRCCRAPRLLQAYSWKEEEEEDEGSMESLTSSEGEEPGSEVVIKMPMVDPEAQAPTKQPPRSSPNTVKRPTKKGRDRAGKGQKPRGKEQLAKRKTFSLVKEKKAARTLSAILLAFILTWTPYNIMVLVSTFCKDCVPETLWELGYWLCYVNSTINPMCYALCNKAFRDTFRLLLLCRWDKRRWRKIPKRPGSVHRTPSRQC

human M2R [2] = target: T2, human M2R (Homo sapiens, UniProt P08172); assay: [3H]scopolamine radioligand competition binding at M2R; conditions: for Displacement of radioligand at M2Rs at highest concentration: 100 μM; for Displacement of radioligand at M2Rs at highest concentration / Ki: full dose-response competition binding; for Ki: read-out: Ki at M2Rs
T2 sequence (P08172 1-466): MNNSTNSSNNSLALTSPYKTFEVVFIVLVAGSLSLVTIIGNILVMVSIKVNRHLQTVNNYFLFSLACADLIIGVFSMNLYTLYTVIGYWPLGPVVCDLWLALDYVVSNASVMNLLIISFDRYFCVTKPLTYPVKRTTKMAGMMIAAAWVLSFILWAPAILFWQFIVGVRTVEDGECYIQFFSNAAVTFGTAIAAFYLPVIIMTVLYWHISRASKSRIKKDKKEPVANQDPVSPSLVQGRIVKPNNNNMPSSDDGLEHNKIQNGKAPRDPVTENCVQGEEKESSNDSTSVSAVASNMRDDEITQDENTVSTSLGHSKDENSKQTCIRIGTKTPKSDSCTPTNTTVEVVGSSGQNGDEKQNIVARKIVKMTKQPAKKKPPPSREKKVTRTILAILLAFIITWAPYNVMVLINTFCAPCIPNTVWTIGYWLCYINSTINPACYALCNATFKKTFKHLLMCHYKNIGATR

[3] = tested on: human M1Rs, M2Rs, M3Rs, M4Rs, and M5Rs; assay: Initial [3H]scopolamine displacement screen at each of the five MR subtypes; format: binding; conditions: screened at 1 and 10 μM
How it was run: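 HEK293 cells (passage <20), lipid-transfected with human M1–M5 receptor cDNA; membranes harvested ~48 h later and stored at -80 °C. […] Filtered on GF/B, washed with ice-cold 50 mM Tris pH 7.4, scintillation counted. Affinities estimated from these two concentrations; N=2.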

[4] = cited from earlier work
[5] = α-PVP confirmed as only stimulant responsible for intoxication; cited from earlier work
human M1R [6] = target: T1, human M1R; conditions: cited from earlier work
human M2R [7] = target: T2, human M2R; assay: M2R cAMP signaling; format: cell-based
human M2R [8] = target: T2, human M2R; assay: M2R β-arrestin recruitment; format: cell-based
human M1Rs = target: T3, human M1Rs (Homo sapiens, UniProt P11229); assay: M1R phosphoinositide hydrolysis; format: cell-based
T3 sequence (P11229 1-460): T1 sequence (P11229 1-460)

[9] = cited from earlier work; remark: listed apart in the source
DAT = conditions: cited from earlier work
NET = conditions: cited from earlier work
[10] = full dose-response competition binding

For CCC(C(=O)c1ccccc1)N1CCCC1 (stereo not drawn) [α-PBP, α-pyrrolidinobutiophenone], the “Displacement of radioligand at M1Rs at highest concentration” value (human M1R [1]; [10]) was “less than 50%”, the “Displacement of radioligand at M2Rs at highest concentration” value (human M2R [2]) was “less than 50%” and the Ki (human M2R [2]; interpolated) was 40000 nM. For the same molecule, the “Displacement of 1 nM [3H]scopolamine from each of the MR subtypes” value [3] was < 5%.

For CCCC(C(=O)c1ccccc1)N1CCCC1 (stereo not drawn) [α-PVP, α-pyrrolidinopentiophenone], the “Fold increase in M2R affinity compared to α-PBP” value (human M2R [2]; ratio of Ki values) was 49 fold, the “Fold increase in M2R affinity compared to α-PPP” value (human M2R [2]; ratio of Ki values) was 89 fold and the Ki (human M2R [2]) was 824 nM. The “Serum concentration, non-fatal cases” value ([4]; non-fatal cases, as high as) was ≤ 2600 nM, the “Concentration, postmortem cases” value ([4]; postmortem cases, as high as) was ≤ 86000 nM and the “Patients presenting with tachycardia” value [5] was 80%.

With CCCCC(C(=O)c1ccc2c(c1)OCO2)N1CCCC1 (stereo not drawn) [MDPHP, 3,4-methylenedioxy-α-pyrrolidinohexiophenone] the “Estimated pKi at M1R” value (human M1R [1]) was 5.44 and the Ki (human M1R [1]; read-out: Estimated Ki at M1Rs, estimated from 1 and 10 μM screens) was 3630 nM.

For CNC(C)C(=O)c1ccc(Br)cc1 (stereo not shown) [4-bromomethcathinone, reference compound], the “Affinity at M1Rs (initial experiments)” value (human M1R [6]) is given as “nil affinity”.

With O=C1CCCN1CC#CCN1CCCC1 [oxotremorine, reference compound] the EC50 (human M2R [7]) was 28.8 nM, the “EC80, decrease of forskolin-stimulated cAMP production” value (human M2R [7]; 10 μM forskolin) was 130 nM and the “EC80, β-arrestin recruitment” value (human M2R [8]; concentration used in antagonist tests) was 10000 nM. The “EC80, IP1 production” value (human M1Rs) was 500 nM.

In the case of CCCCCCC(C(=O)c1ccccc1)N1CCCC1 (stereo not drawn) [α-PV9, α-pyrrolidinooctanophenone, reference compound], the “Effect on mitochondrial activity and cellular membranes” value [9] is listed as “potently decreased mitochondrial activity and severely damaged cellular membranes”.

In the case of CCCCCC(C(=O)c1ccc2c(c1)OCO2)N1CCCC1 (stereo not drawn) [MDPHPP, 3,4-methylenedioxy-α-pyrrolidinoheptaphenone], the “Estimated pKi at M1R” value (human M1R [1]) is reported as 5.22.

In the case of CC(C(=O)c1ccccc1)N1CCCC1 (stereo not drawn) [α-PPP, α-pyrrolidinopropiophenone], the “Displacement of radioligand at M1Rs at highest concentration” value (human M1R [1]; [10]) is reported as “less than 50%”, the “Displacement of radioligand at M2Rs at highest concentration” value (human M2R [2]) is reported as “less than 50%” and the “Displacement of 1 nM [3H]scopolamine from each of the MR subtypes” value [3] is reported as < 5%. For the same molecule, the “Affinity at M1Rs (initial experiments)” value (human M1R [6]) was “nil affinity”.

In the case of CC(C(=O)c1ccc2c(c1)OCO2)N1CCCC1 (stereo not drawn) [MDPPP, 3,4-methylenedioxy-α-pyrrolidinopropiophenone], the “Affinity at M1Rs (initial experiments)” value (human M1R [6]) is listed as “nil affinity”.

In the case of CCCC(C(=O)c1ccc2c(c1)OCO2)N1CCCC1 (stereo not shown) [MDPV, 3,4-methylenedioxypyrovalerone], the “Estimated pKi at M1R” value (human M1R [1]) is given as 5.06 and the “Effect on mitochondrial activity and cellular membranes” value [9] is given as “not observed”.

With CCCCC(C(=O)c1ccccc1)N1CCCC1 (stereo not drawn) [α-PHP, α-pyrrolidinohexiophenone] the “Fold increase in M1R affinity from α-PPP” value (human M1R [1]; ratio of Ki values) was 121 fold, the Ki (human M1R [1]; read-out: Ki at M1Rs, full dose-response competition binding) was 1600 nM and the “Fold increase in M2R affinity compared to α-PPP” value (human M2R [2]; ratio of Ki values) was 302 fold. For the same molecule, the Ki (human M2R [2]) was 251 nM, the “pKb, inhibition of M2R stimulation by oxotremorine (cAMP)” value (human M2R [7]) was 6.92 ±0.03 and the “Functional activity at M2R-cAMP signaling pathway” value (human M2R [7]; maximal effect above forskolin alone) was “inverse agonist”. The Kb (human M2R [7]; read-out: Kb, inhibition of M2R stimulation by oxotremorine (cAMP)) was 120 nM, the “pKb, inhibition of oxotremorine-stimulated β-arrestin recruitment” value (human M2R [8]; EC80 oxotremorine (10 μM)) was 6.30 ± 0.12 and the “Functional activity at M2R-β-arrestin recruitment” value (human M2R [8]; relative to basal signaling) was “inverse agonist”. The “pKb, inhibition of M1R-IP1 production caused by oxotremorine” value (human M1Rs; EC80 oxotremorine (500 nM)) was 5.86 ± 0.35, the “Functional activity at M1R-inositol phosphate signaling pathway” value (human M1Rs; maximal effect lower than basal signaling) was “inverse agonist activity” and the Kb (human M1Rs; read-out: Kb, inhibition of M1R-IP1 production caused by oxotremorine, EC80 oxotremorine (500 nM)) was 1400 nM and 1380 nM. For the same molecule, the “Blood concentration, fatal cases” value ([4]; fatal cases, as high as) was ≤ 2860 nM, the “Blood concentration, non-fatal case” value ([4]; male admitted to hospital after inhaling only α-PHP) was 1280 nM and the “Serum concentration, non-fatal case” value ([4]; patient admitted to hospital after taking α-PHP) was 710 nM. The “Fold higher affinity at DAT than α-PPP” value (DAT) was 81 fold and the “Fold higher affinity at NET than α-PPP” value (NET) was 6 fold.
